Experimental data: ChEMBL document CHEMBL1144043, “Second-generation aspirin and indomethacin prodrugs possessing an O(2)-(acetoxymethyl)-1-(2-carboxypyrrolidin-1-yl)diazenium-1,2-diolate nitric oxide donor moiety: design, synthesis, biological evaluation, and nitric oxide release studies” (J Med Chem, 2008)

Key:
Rattus norvegicus [1] = assay: Antiinflammatory activity against carrageenan-induced foot paw edema in rat; type: functional
Procedure, shortened: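 Carrageenan-induced rat paw edema after oral administration; ED50 taken as the dose lowering the inflammatory response by 50% in the group of animals (n = 4).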

Rattus norvegicus [2] = assay: Toxicity in rat assessed as ulcer index at 0.08 mmol/kg, po after 6 hrs; type: organism-based; conditions: in vivo
Procedure, shortened: (§1)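 Rats fasted 24 h (water allowed) were dosed orally in 1.7 mL 1% methylcellulose; vehicle controls received the same. Stomachs were removed 6 h later after CO2 euthanasia. Ulcer index is the summed ulcer length (mm) per stomach averaged over n = 4, given as mean ± SEM.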

Rattus norvegicus [3] = assay: Analgesic activity against sodium chloride-induced abdominal constriction in rat at 84 umol/kg, po after 30 mins; type: functional, Abdomen
Procedure, shortened: (§2)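 4% NaCl-induced writhing (abdominal constriction) assay in rats after oral dosing; writhing inhibition scored at 30 and 60 min post-dose; reported as % inhibition, mean ± SEM, n = 4.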

Rattus norvegicus [4] = assay: Analgesic activity against sodium chloride-induced abdominal constriction in rat at 84 umol/kg, po after 60 mins; type: functional, Abdomen; procedure, shortened: as §2
[5] = Effect on nitric oxide release in phosphate-buffered solution at pH 7.4 by Sievers nitric oxide analyzer; type: functional
Procedure, shortened: (§3)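 Compound in DMSO injected into a sealed cell holding deoxygenated 0.1 M phosphate buffer (3 mL, pH 7.4) with 50 µM DTPA at 37 °C. NO is carried by N2 purge to a chemiluminescence analyzer, and AUC is converted with a calibration curve to mol NO/mol compound. The time to about 50% of theoretical NO is read graphically from time vs mol NO/min curves.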

[6] = Effect on nitric oxide release assessed as time required to detect more than 90% of NO/mol of compound by Sievers nitric oxide analyzer; type: functional
Procedure, shortened: (§4)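 Porcine liver esterase (29 units, suspension in 3.2 M ammonium sulfate) in phosphate buffer (3 mL) at pH 8.0, 37 °C; compound injected as a DMSO solution. NO is swept by N2 to a chemiluminescence analyzer and AUC is quantified against a calibration curve. The time to more than 90% of theoretical NO is read graphically from time vs mol NO/min curves.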

Rattus norvegicus [7] = assay: Analgesic activity against sodium chloride-induced abdominal constriction in rat at 277 umol/kg, po after 30 mins; type: functional, Abdomen; procedure, shortened: as §2
Rattus norvegicus [8] = assay: Toxicity in rat assessed as ulcer index at 1.38 mmol/kg, po after 6 hrs; type: organism-based; conditions: in vivo; procedure, shortened: as §1
Rattus norvegicus [9] = assay: Analgesic activity against sodium chloride-induced abdominal constriction in rat at 277 umol/kg, po after 60 mins; type: functional, Abdomen; procedure, shortened: as §2
[10] = Effect on nitric oxide release phosphate-buffered solution assessed as time required to detect about 50% of NO/mol of compound by Sievers nitric oxide analyzer; type: functional; procedure, shortened: as §3
Rattus norvegicus [11] = assay: Analgesic activity against sodium chloride-induced abdominal constriction in rat at 68 umol/kg, po after 30 mins; type: functional, Abdomen; procedure, shortened: as §2
[12] = Effect on nitric oxide release in phosphate-buffered solution in presence of porcine liver esterase by Sievers nitric oxide analyzer; type: functional; procedure, shortened: as §4
Rattus norvegicus [13] = assay: Analgesic activity against sodium chloride-induced abdominal constriction in rat at 68 umol/kg, po after 60 mins; type: functional, Abdomen; procedure, shortened: as §2
Rattus norvegicus [14] = assay: Analgesic activity against sodium chloride-induced abdominal constriction in rat at 48 umol/kg, po after 30 mins; type: functional, Abdomen; procedure, shortened: as §2
Rattus norvegicus [15] = assay: Analgesic activity against sodium chloride-induced abdominal constriction in rat at 48 umol/kg, po after 60 mins; type: functional, Abdomen; procedure, shortened: as §2

Row | SMILES | ED50 (Rattus norvegicus [1]) [µmol/kg] | UI (Rattus norvegicus [2]) | Activity [5] | TIME [6] [h] | UI (Rattus norvegicus [8]) | TIME [10] [h] | Activity [12] | further results
1 | COc1ccc2c(c1)c(CC(=O)O)c(C)n2C(=O)c1ccc(Cl)cc1 [INDOMETHACIN] | 11.8 | 64.5 | – | – | – | – | – | Activity (Rattus norvegicus [3]): 51.8%; Activity (Rattus norvegicus [4]): 67.6%
2 | O=C(O)[C@@H]1CCCN1/[N+]([O-])=N/O | – | – | 2 | 0.0005 | – | – | – | –
3 | CC(=O)Oc1ccccc1C(=O)O [ASPIRIN] | 710 | – | – | – | 51.4 | – | – | Activity (Rattus norvegicus [7]): 56.5%; Activity (Rattus norvegicus [9]): 64.3%
4 | CC(=O)OCO/N=[N+](\[O-])N1CCC[C@H]1C(=O)OCOC(=O)c1ccccc1OC(C)=O | 314 | – | 1.1 | 0.04 | 0.75 | 43 | 1.9 | Activity (Rattus norvegicus [11]): 24.6%; Activity (Rattus norvegicus [13]): 65.8%
5 | COc1ccc2c(c1)c(CC(=O)OCOC(=O)[C@@H]1CCCN1/[N+]([O-])=N/OCOC(C)=O)c(C)n2C(=O)c1ccc(Cl)cc1 | 18.5 | 0 | 1.1 | 0.0533 | – | 45 | 1.8 | Activity (Rattus norvegicus [14]): 36.3%; Activity (Rattus norvegicus [15]): 61.5%
